Measurements from ChEMBL document CHEMBL1828575, “Design, synthesis and antiproliferative activities of biarylolefins based on polyhydroxylated and carbohydrate scaffolds” (Eur J Med Chem, 2011).
Activity calls are given as the source filed them. The calls are words filed in the database; no cut-off is given here.

Experiments:
[1] = tested on: SK-OV-3; assay: Cytotoxicity against human SKOV3 cells at 10^-6 M after 72 hrs by MTS assay; format: functional; settings: SK-OV-3, 72 h, read-out: GI
Outline: (§1)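 Preliminary screen at 10^-5 and 10^-6 M. Cells were grown in RPMI with 10% fetal calf serum plus penicillin, streptomycin and fungizone under 5% CO₂, plated in 96-well plates, and dosed 24 h later from DMSO stocks (1% DMSO final, same in controls). After 72 h, MTS was added for 3 h at 37 °C and absorbance read at 490 nm. Inhibition was calculated as (1 − OD treated/OD control) × 100, in triplicate.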

[2] = tested on: HT-29; assay: Cytotoxicity against human HT-29 cells at 10^-6 M after 72 hrs by MTS assay; format: functional; settings: HT-29, 72 h, read-out: GI
Outline: (§2)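 Cells grown in RPMI with 10% fetal calf serum, penicillin, streptomycin and fungizone under 5% CO₂. Plated in 96-well plates and dosed 24 h later with compound in DMSO (1% final DMSO; controls got DMSO alone). After 72 h, MTS was added for 3 h at 37 °C and A490 read. Inhibition = (1 − OD treated/OD control) × 100, in triplicate.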

[3] = Cytotoxicity against human HL60R cells at 10^-5 M after 72 hrs by MTS assay; format: functional, HL-60; settings: read-out: GI; outline: as §2
[4] = tested on: HCT-15; assay: Cytotoxicity against human HCT15 cells at 10^-5 M after 72 hrs by MTS assay; format: functional; settings: HCT-15, 72 h, read-out: GI; outline: as §2
[5] = tested on: MIA PaCa-2; assay: Cytotoxicity against human MIAPaCa2 cells at 10^-5 M after 72 hrs by MTS assay; format: functional; settings: MIA PaCa-2, 72 h, read-out: GI
[6] = tested on: PC-3; assay: Cytotoxicity against human PC3 cells at 10^-6 M after 72 hrs by MTS assay; format: functional; settings: PC-3, 72 h, read-out: GI; outline: as §1
[7] = tested on: HCT-15; assay: Cytotoxicity against human HCT15 cells at 10^-6 M after 72 hrs by MTS assay; format: functional; settings: HCT-15, 72 h, read-out: GI; outline: as §2
[8] = tested on: SF-268; assay: Cytotoxicity against human SF268 cells at 10^-6 M after 72 hrs by MTS assay; format: functional; settings: SF-268, 72 h, read-out: GI; outline: as §1
[9] = tested on: SK-OV-3; assay: Cytotoxicity against human SKOV3 cells at 10^-5 M after 72 hrs by MTS assay; format: functional; settings: SK-OV-3, 72 h, read-out: GI; outline: as §1
[10] = tested on: OVCAR-8; assay: Cytotoxicity against human OVCAR8 cells at 10^-6 M after 72 hrs by MTS assay; format: functional; settings: OVCAR-8, 72 h, read-out: GI; outline: as §1
[11] = tested on: HCT-15; assay: Antiproliferative activity against human HCT15 cells after 72 hrs by MTS assay; format: functional, cell-based; settings: HCT-15, 72 h
Outline: (§3)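 Cell lines grown in RPMI with 10% fetal calf serum plus penicillin, streptomycin and fungizone under 5% CO2. Compounds in DMSO (1% final; controls got DMSO alone) were added 24 h after plating. After 72 h exposure, MTS was added for 3 h at 37 °C and A490 read. Inhibition = (1 − OD treated/OD control)×100, in triplicate. IC50s came from separate duplicate dose-response experiments.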

[12] = tested on: OVCAR-8; assay: Cytotoxicity against human OVCAR8 cells at 10^-5 M after 72 hrs by MTS assay; format: functional; settings: OVCAR-8, 72 h, read-out: GI; outline: as §1
[13] = tested on: K562; assay: Antiproliferative activity against human K562 cells after 72 hrs by MTS assay; format: functional, cell-based; settings: K562, 72 h; outline: as §3
[14] = tested on: PC-3; assay: Cytotoxicity against human PC3 cells at 10^-5 M after 72 hrs by MTS assay; format: functional; settings: PC-3, 72 h, read-out: GI; outline: as §1
[15] = Antiproliferative activity against human MDA231 cells after 72 hrs by MTS assay; format: functional, cell-based; settings: MDA-MB-231, 72 h; outline: as §3
[16] = tested on: HCT-116; assay: Cytotoxicity against human HCT116 cells at 10^-5 M after 72 hrs by MTS assay; format: functional; settings: HCT-116, 72 h, read-out: GI; outline: as §2
[17] = Cytotoxicity against human HL60R cells at 10^-6 M after 72 hrs by MTS assay; format: functional; settings: read-out: GI; outline: as §2
[18] = species on record: Ovis aries; assay: Inhibition of sheep brain tubulin polymerization at 10 uM
Outline: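 Microtubule protein from sheep brain, purified by two assembly/disassembly cycles (37 °C/0 °C), in 100 mM MES pH 6.6, 1 mM EGTA, 0.5 mM MgCl₂. Compounds in DMSO were tested at a single concentration, with incubation at 37 °C for 10 min and then 0 °C for 5 min before measuring assembly rate, following a modified Guénard protocol.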

[19] = Cytotoxicity against human MDA231 cells at 10^-6 M after 72 hrs by MTS assay; format: functional; settings: MDA-MB-231, 72 h, read-out: GI; outline: as §1
[20] = tested on: HT-29; assay: Cytotoxicity against human HT-29 cells at 10^-5 M after 72 hrs by MTS assay; format: functional; settings: HT-29, 72 h, read-out: GI; outline: as §2
[21] = Cytotoxicity against human MDA231 cells at 10^-5 M after 72 hrs by MTS assay; format: functional; settings: MDA-MB-231, 72 h, read-out: GI; outline: as §1
[22] = tested on: SK-OV-3; assay: Antiproliferative activity against human SKOV3 cells after 72 hrs by MTS assay; format: functional, cell-based; settings: SK-OV-3, 72 h; outline: as §3
[23] = tested on: A549; assay: Cytotoxicity against human A549 cells at 10^-6 M after 72 hrs by MTS assay; format: functional; settings: A549, 72 h, read-out: GI; outline: as §2
[24] = tested on: SF-268; assay: Cytotoxicity against human SF268 cells at 10^-5 M after 72 hrs by MTS assay; format: functional; settings: SF-268, 72 h, read-out: GI; outline: as §1
[25] = tested on: PC-3; assay: Antiproliferative activity against human PC3 cells after 72 hrs by MTS assay; format: functional, cell-based; settings: PC-3, 72 h; outline: as §3
[26] = tested on: SF-268; assay: Antiproliferative activity against human SF268 cells after 72 hrs by MTS assay; format: functional, cell-based; settings: SF-268, 72 h; outline: as §3
[27] = tested on: MIA PaCa-2; assay: Cytotoxicity against human MIAPaCa2 cells at 10^-6 M after 72 hrs by MTS assay; format: functional; settings: MIA PaCa-2, 72 h, read-out: GI
[28] = tested on: HL-60; assay: Antiproliferative activity against human HL60 cells after 72 hrs by MTS assay; format: functional, cell-based; settings: HL-60, 72 h; outline: as §3
[29] = tested on: A549; assay: Cytotoxicity against human A549 cells at 10^-5 M after 72 hrs by MTS assay; format: functional; settings: A549, 72 h, read-out: GI; outline: as §2
[30] = tested on: HCT-116; assay: Cytotoxicity against human HCT116 cells at 10^-6 M after 72 hrs by MTS assay; format: functional; settings: HCT-116, 72 h, read-out: GI; outline: as §2
[31] = tested on: MCF7; assay: Cytotoxicity against human MCF7 cells at 10^-6 M after 72 hrs by MTS assay; format: functional; settings: MCF7, 72 h, read-out: GI
[32] = tested on: HL-60; assay: Cytotoxicity against human HL60 cells at 10^-5 M after 72 hrs by MTS assay; format: functional; settings: HL-60, 72 h, read-out: GI; outline: as §2
[33] = tested on: K562; assay: Cytotoxicity against human K562 cells at 10^-5 M after 72 hrs by MTS assay; format: functional; settings: K562, 72 h, read-out: GI; outline: as §2
[34] = tested on: OVCAR-8; assay: Antiproliferative activity against human OVCAR8 cells after 72 hrs by MTS assay; format: functional, cell-based; settings: OVCAR-8, 72 h; outline: as §3
[35] = tested on: HL-60; assay: Cytotoxicity against human HL60 cells at 10^-6 M after 72 hrs by MTS assay; format: functional; settings: HL-60, 72 h, read-out: GI; outline: as §2
[36] = tested on: K562; assay: Cytotoxicity against human K562 cells at 10^-6 M after 72 hrs by MTS assay; format: functional; settings: K562, 72 h, read-out: GI; outline: as §2
[37] = Antiproliferative activity against human HL60R cells after 72 hrs by MTS assay; format: functional, cell-based
[38] = tested on: MCF7; assay: Cytotoxicity against human MCF7 cells at 10^-5 M after 72 hrs by MTS assay; format: functional; settings: MCF7, 72 h, read-out: GI
[39] = species on record: Ovis aries; assay: Inhibition of sheep brain tubulin polymerization at 17 uM

| IC50 [11] [nM] | IC50 [13] [nM] | tubulin polymerization inhibition call (active/not active) [18] | Compound | inhibition of growth at 1 µM [1] [%] | inhibition of growth at 1 µM [2] [%] | inhibition of growth at 10 µM [3] [%] | inhibition of growth at 10 µM [4] [%] | inhibition of growth at 10 µM [5] [%] | inhibition of growth at 1 µM [6] [%] | inhibition of growth at 1 µM [7] [%] | inhibition of growth at 1 µM [8] [%] | inhibition of growth at 10 µM [9] [%] | inhibition of growth at 1 µM [10] [%] | inhibition of growth at 10 µM [12] [%] | inhibition of growth at 10 µM [14] [%] | IC50 [15] [nM] | inhibition of growth at 10 µM [16] [%] | inhibition of growth at 1 µM [17] [%] | inhibition of growth at 1 µM [19] [%] | inhibition of growth at 10 µM [20] [%] | other results |
| --- | --- | --- | --- | --- | --- | --- | --- | --- | --- | --- | --- | --- | --- | --- | --- | --- | --- | --- | --- | --- | --- |
| 390 | 170 | inactive | COc1cc(C(=C(CO)CO)c2ccc3ccccc3c2)cc(OC)c1OC | 5 | 0 | 89 | 82 | 54 | 10 | 19 | 14 | 64 | 0 | 67 | 75 | 810 | 68 | 11 | 5 | 71 | inhibition of growth at 10 µM [21]: 88%; IC50 [22]: 6840 nM; inhibition of growth at 1 µM [23]: 3%; inhibition of growth at 10 µM [24]: 85%; IC50 [25]: 760 nM; IC50 [26]: 1250 nM; inhibition of growth at 1 µM [27]: 0%; IC50 [28]: 780 nM; inhibition of growth at 10 µM [29]: 67%; inhibition of growth at 1 µM [30]: 0%; inhibition of growth at 1 µM [31]: 8%; inhibition of growth at 10 µM [32]: 75%; inhibition of growth at 10 µM [33]: 83%; IC50 [34]: 4470 nM; inhibition of growth at 1 µM [35]: 17%; inhibition of growth at 1 µM [36]: 24%; IC50 [37]: 1680 nM; inhibition of growth at 10 µM [38]: 51% |
| – | – | inactive | COc1ccc(C(=C(CO)CO)c2cc(OC)c(OC)c(OC)c2)cc1O | – | – | – | – | – | – | – | – | – | – | – | – | – | – | – | – | – | inhibition [39]: Active |
| 630 | 450 | – | COc1ccc(/C(=C2\O[C@@H]([C@H](O)CO)[C@H]3OC(C)(C)O[C@@H]23)c2cc(OC)c(OC)c(OC)c2)cc1O | 6 | 6 | 95 | 82 | 58 | 0 | 11 | 16 | 81 | 1 | 95 | 77 | 610 | 58 | 12 | 0 | 8 | inhibition of growth at 10 µM [21]: 69%; IC50 [22]: 6510 nM; inhibition of growth at 1 µM [23]: 0%; inhibition of growth at 10 µM [24]: 73%; IC50 [25]: 690 nM; IC50 [26]: 1100 nM; inhibition of growth at 1 µM [27]: 5%; IC50 [28]: 820 nM; inhibition of growth at 10 µM [29]: 58%; inhibition of growth at 1 µM [30]: 1%; inhibition of growth at 1 µM [31]: 0%; inhibition of growth at 10 µM [32]: 79%; inhibition of growth at 10 µM [33]: 90%; IC50 [34]: 2970 nM; inhibition of growth at 1 µM [35]: 10%; inhibition of growth at 1 µM [36]: 15%; IC50 [37]: 1490 nM; inhibition of growth at 10 µM [38]: 43% |
